SUMO1 PPI mod – modulators of SUMO1 protein-protein interactions, primary screen, biochemical, uHTS; 360,000 compounds, 0.33% hits; SUMO1 binding to a labelled peptide, TR-FRET, 1 h; AID 602429, 2012; inhibition, % at 20 µM; Small ubiquitin-related modifier 1 (Homo sapiens), P63165; in the data active means inhibition above about 37%
Target sequence (P63165 whole entry, looked up): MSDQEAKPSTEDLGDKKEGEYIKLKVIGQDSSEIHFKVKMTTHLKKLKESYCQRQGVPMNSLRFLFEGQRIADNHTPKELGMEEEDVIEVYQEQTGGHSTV
STEP block – STEP phosphatase inhibitors, primary screen, biochemical, fluorescence intensity, uHTS | inhibition, % at 20 µM | 360,000 compounds, 0.25% hits | Tyrosine-protein phosphatase non-receptor type 5 (Homo sapiens), P54829 | recombinant STEP, OMFP fluorogenic substrate;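 active means inhibition at 20 µM, scaled per plate between control wells, above about 37%, limit read from the data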
Target sequence (P54829 whole entry, looked up): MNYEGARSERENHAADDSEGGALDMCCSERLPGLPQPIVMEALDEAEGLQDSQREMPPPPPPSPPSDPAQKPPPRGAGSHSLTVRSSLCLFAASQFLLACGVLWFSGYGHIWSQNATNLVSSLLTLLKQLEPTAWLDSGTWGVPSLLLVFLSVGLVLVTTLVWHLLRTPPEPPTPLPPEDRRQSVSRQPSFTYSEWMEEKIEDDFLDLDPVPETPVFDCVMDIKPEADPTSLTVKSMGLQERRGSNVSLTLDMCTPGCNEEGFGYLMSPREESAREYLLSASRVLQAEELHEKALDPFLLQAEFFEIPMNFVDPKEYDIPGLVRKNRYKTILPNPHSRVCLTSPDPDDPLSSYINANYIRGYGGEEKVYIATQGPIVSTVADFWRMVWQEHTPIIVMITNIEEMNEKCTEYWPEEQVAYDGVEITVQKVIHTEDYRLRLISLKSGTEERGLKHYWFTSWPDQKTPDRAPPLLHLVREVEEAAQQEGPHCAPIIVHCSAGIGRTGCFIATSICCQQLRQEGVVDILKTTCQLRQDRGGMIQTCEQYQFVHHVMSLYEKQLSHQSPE
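Measure: Control-normalized % inhibition with plate pattern correction | Test system: STEP phosphatase, cell-free reaction | Medium: pH 6.0 Bis-Tris with DTT and Tween 20 | Technique: Fluorescence, 480/540 nm | Times: Reaction 20 min, ambient temperature | Doses: Single compound dose of 20 µM, 1% DMSO final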
LMPTP block – LMPTP phosphatase inhibitors, primary screen, biochemical, fluorescence intensity, uHTS; AID 651560, 2012; Low molecular weight phosphotyrosine protein phosphatase (Homo sapiens), P24666; 360,000 compounds, 0.22% hits; recombinant LMPTP-A, OMFP fluorogenic substrate; inhibition, % at 20 µM;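 active means compounds that cut the enzyme signal by at least half of the control window in the single-dose screen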
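Material: LMPTP-A; amount: 0.625 nM enzyme; doses: single 20 µM dose; times: reaction 50 min, room temperature, dark; technique: fluorescence intensity of OMFP turnover product; benchmarks: no-enzyme and uninhibited controls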
Scp1 inh – Scp-1 phosphatase inhibitors, primary screen, biochemical, colorimetric, uHTS | Carboxy-terminal domain RNA polymerase II polypeptide A small phosphatase 1 (Homo … | Recombinant Scp1, phosphopeptide, malachite green phosphate absorbance | inhibition, % at 20 µM | 340,000 compounds, 0.88% hits | AID 493091, 2011;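 active means inhibition above about 50% at 20 µM, limit read from the data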
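Times: enzyme reaction 45 min at room temperature, colour 5 min, stabilisation 30 min. Material: SCP-1 catalytic fragment, aa 76-261. Medium: Acidic Tris acetate buffer with magnesium and detergent. Signal: colorimetric free-phosphate detection, absorbance 630 nm. Read-out basis: % inhibition of SCP-1 phosphate liberation. Reagent: Phosphorylated 17-residue peptide substrate.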
DNMT1 inh – human DNMT1 methyltransferase inhibitors, primary screen, biochemical, molecular beacon, fluorescence, HinP1I cleavage, uHTS; inhibition (reported as % activation of signal), % at 10 µM; 360,000 compounds, 0.83% hits; DNA (cytosine-5)-methyltransferase 1 (Homo sapiens), P26358; in the data active means inhibition above about 50%
Large screens that a line does not name were inactive; ! = not confirmed by another sample. Most compounds without a hit are left out; they make up all but 1.7% or so of the library.

O=C1C2C3C=CC(C2C(=O)N1c1nccs1)C1C(=O)N(c2nccs2)C(=O)C31 (stereo unspecified)	none
CC1(C)C(=O)Nc2ccccc2N1C(=O)COC(=O)c1ccc(NC(N)=O)cc1	none
O=C(Nc1ccc(C2=NCCN2)cc1)c1ccc(C(=O)Nc2ccc(C3=NCCN3)cc2)c([N+](=O)[O-])c1	SUMO1 PPI mod 96.0, LMPTP block 82.4
COc1ccc(N=Nc2ccc(O)c3ncccc23)cc1	SUMO1 PPI mod 51.1, DNMT1 inh 71.0
CCOc1ccc(C2C(C(=O)c3ccco3)=C(O)C(=O)N2CCCn2ccnc2)cc1OC (stereo unspecified)	SUMO1 PPI mod 46.6
O=C(Cn1nnc(-c2ccc(Cl)cc2)n1)NC(=O)NC1CCCC1	none (no result: Scp1 inh)
Cn1c(=O)c2ncn(CC(=O)NCCOc3ccccc3)c2n(C)c1=O	none
O=C(O)C(O)c1ccco1 (stereo unspecified)	STEP block 53.1, Scp1 inh 77.3, DNMT1 inh 91.9
O=C1C=C(N2CCCCC2)c2ccccc2C1=O	SUMO1 PPI mod 66, DNMT1 inh 89
COc1ccc2[nH]c3nc(SCc4nnc(-c5ccc(C)cc5)o4)nnc3c2c1	DNMT1 inh 56
CC(=O)OCC1=C(C(=O)O)N2C(=O)[C@@H](NC(=O)CSc3ccncc3)[C@H]2SC1	Scp1 inh 76.5
O=C(NCc1ccccn1)C1CCN(S(=O)(=O)c2ccccc2)CC1	none
O=c1c2cc(F)ccc2sn1-c1ccc(F)cc1	Scp1 inh 81
CCOC(=O)c1ccc(NC(=O)c2c(N)n(Cc3ccccc3)c(=O)[nH]c2=O)cc1	SUMO1 PPI mod 46.4
CC(=O)c1ccc(N2CCN(C(=O)c3nn(C)c4c3CS(=O)(=O)c3ccccc3-4)CC2)cc1	none
O=[N+]([O-])c1cccc(/C=N/n2c(-c3cccnc3)n[nH]c2=S)c1	none
O=[N+]([O-])c1nn(-c2cccc(Cl)c2)n(O)c1=NCc1cccnc1	SUMO1 PPI mod 43
CCSc1nnc(NC(=O)C2CCCN(C(=O)c3ccc(Cl)cc3)C2)s1 (stereo unspecified)	none (no result: Scp1 inh)
O=C1C(=O)c2ccc(-c3ccccc3)cc2-c2ccccc21	SUMO1 PPI mod 41.3, DNMT1 inh 106.1
O=c1/c(=C\c2cc([N+](=O)[O-])cc([N+](=O)[O-])c2O)sc2nc3ccccc3n12	Scp1 inh 80.3
O=C(Nc1cccc(C(F)(F)F)c1)c1ccc2nc(-c3ccco3)c(-c3ccco3)nc2c1	Scp1 inh 84.2, DNMT1 inh 84.5
COc1ccccc1C(=O)Nc1nc2cc3c(cc2s1)OCCO3	none
CCc1ccc(N=C2NC(=O)/C(=C/c3cc(Br)c(OCC(=O)O)c(OC)c3)S2)cc1	STEP block 97, LMPTP block 59
O=C(c1ccc2c(c1)CCC2)N1CCN(Cc2c(F)cccc2Cl)CC1	none (no result: Scp1 inh)
Cc1cc(C)nc(/N=c2/ssnc2Cl)c1	LMPTP block 78.8
Cc1ccc(C)c(-n2sc3ccc(F)cc3c2=O)c1	Scp1 inh 70
Cc1ccccc1N=Nc1ccc(O)c2ncccc12	DNMT1 inh 71.0
CCC(C)(C)C1CCC2(CC1)NC(=O)N(CC(=O)N(C)CCOc1ccc(Cl)cc1)C2=O (stereo unspecified)	none
O=C(N/N=C/c1cc(Cl)c(O)c(Cl)c1)c1cc2c(ccc3ccccc32)o1	none
CCN(CC)CCCNc1ncnc2ccccc12	none
O=C(O)c1cccc(-c2ccc(/C=c3/sc4nc5ccccc5n4c3=O)o2)c1	SUMO1 PPI mod 103.3, STEP block 93.9, Scp1 inh 96.3, DNMT1 inh 86.8
Cc1ccc(NC(=O)CCN2CCN(CCO)CC2)cc1Br	SUMO1 PPI mod 52.2
COc1ccc(NC(=O)C2(C)Cc3c(-c4ccccc4)ccnc3O2)cc1OC (stereo unspecified)	none (no result: Scp1 inh)
CC[C@H]1OC(=O)[C@H](C)[C@@H](O[C@H]2C[C@@](C)(OC)[C@@H](O)[C@H](C)O2)[C@H](C)[C@@H](O[C@@H]2O[C@H](C)C[C@H](N(C)C)[C@H]2O)[C@](C)(O)C[C@@H](C)C(=O)[C@H](C)[C@@H](O)[C@]1(C)O	LMPTP block 75, DNMT1 inh 77
COc1cccc(NC(=O)Nc2nnc(COCCO)s2)c1	none (no result: Scp1 inh)
Cc1cccc(C(=O)NNC(=O)c2cc3cc4ccccc4nc3s2)c1	none
O=c1c2cc(Br)ccc2nc(-c2ccc(Cl)cc2)n1O	STEP block 95.5, LMPTP block 50.9, Scp1 inh 65.5
NC(=O)c1nsc(C(=O)N(CC(=O)NCc2ccco2)c2ccccc2F)c1N	SUMO1 PPI mod 50.5
COc1cc(-c2ccc(Nc3ccccc3C(=O)O)c(OC)c2)ccc1Nc1ccccc1C(=O)O	SUMO1 PPI mod 60.8, Scp1 inh 70.5, DNMT1 inh 108.5
CCOC(=O)N1CCC2(CC1)NC(=O)c1ccccc1N2	none (no result: Scp1 inh)
Cc1ccnc(NC(c2cccnc2)c2ccc3cccnc3c2O)c1 (stereo unspecified)	LMPTP block 53.9
Cc1ccc2nc(N3C(=O)C(O)=C(C(=O)c4cc5ccccc5o4)C3c3cccs3)sc2c1 (stereo unspecified)	DNMT1 inh 77.6
CN1C=CC(=CC=C2C=CC(=O)C=C2)C=C1	none
CCN(CC)CCCNc1ccc2ncn3c4ccc(O)cc4c(=O)c1c23	DNMT1 inh 133.4
CCOC(=O)C1(CCOc2ccccc2)CCN(Cc2cccc(OC)c2O)CC1	none
O=C(CCNS(=O)(=O)c1ccccc1)OCC(=O)c1ccc[nH]1	none
CCOC(=O)[C@]12CCCC=C1N(CCc1ccc(OC)c(OC)c1)C(=O)[C@H](CC(=O)NCCCCc1ccccc1)C2	none (no result: STEP block, Scp1 inh, DNMT1 inh)
CCCC(C)C(=O)Nc1nc(C)c(-c2csc(Nc3cc(Cl)ccc3C)n2)s1 (stereo unspecified)	SUMO1 PPI mod 77.6
Cc1n[nH]c(=O)nc1NCCN(C)C	none
Cc1ccc(-c2ccc(CN3C(C)C(=O)N(Cc4cn(Cc5ccco5)nn4)CCS3(=O)=O)cc2)cc1 (stereo unspecified)	none (no result: Scp1 inh)
CC(=O)c1cccc(-c2ccc3c(=O)[nH]c(Nc4ccccc4)cc3c2)c1	DNMT1 inh 105.3
COC(=O)[C@@H](Cc1ccccc1)NC(=O)Cn1cc(C)c(=O)[nH]c1=O	none
COc1ccc(Br)cc1C1CC(=O)N2CN(Cc3ccccc3)CSC2=C1C#N (stereo unspecified)	STEP block 46
Nc1ccccc1C#CC(=O)c1ccccc1	none
COc1ccc2nc(-c3ccccc3)cc(C(=O)OCC(=O)N3CC(C)OC(C)C3)c2c1 (stereo unspecified)	none
O=c1ccc2c(-c3ccccc3)c3ccc(O)cc3oc-2c1	DNMT1 inh active
CN(C)S(=O)(=O)c1cc(NC(=O)c2cc(=O)c3ccccc3o2)ccc1Cl	none

Screens from PubChem BioAssay.
